Assay results as given in PubChem BioAssay AID504383 (The Scripps Research Institute Molecular Screening Center, 2011).
Hit rate of the full screen: of about 2,500 compounds, about 1,200 (48%) were called active.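 How the source made its calls: active means mean activation above the low control average plus 3 SD, as set in the primary screen (cut at about 12% in these data); inactive means the rest.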 So high a share suggests a set chosen from earlier hits. The list shows a part of the results.

The molecules below were run against Troponin I, cardiac muscle (Homo sapiens) + Troponin T, cardiac muscle (Homo sapiens) + Troponin C, slow skeletal and cardiac muscles (Homo sapiens) (UniProt P19429+P45379+P63316) (assay: cardiac RTF calcium sensitivity activators, confirmation, biochemical, IANBD-TnC fluorescence, triplicate (AID 504383;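 further: 0% = DMSO at 0.472 mM calcium and 100% = DMSO at 2.9 mM calcium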)). Details: IANBD-labeled cardiac RTF, Ca2+ sensitivity fluorescence; at 7.2 µM; stronger effect = higher value; scaled from EC20 to saturating calcium; tested at EC20 calcium, 0.472 mM.
In short: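 System: Labelled thin filament complex | Technique: Filament fluorescence intensity | Benchmarks: Low control EC20 calcium, high control EC100 calcium | Timing: 15 min at 25 °C | Compound dosing: One dose, 7.2 µM nominal | Probe or stimulus: Ca2+ 0.472 mM, EC20 level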

activation, inactive:
CCNC(=S)N/N=C/c1sc(N2CCCCC2)nc1-c1cccs1 1.11%, N#Cc1cccc(NC(=S)Nc2ccccc2)c1 6.24%, CN(C)c1ccc(/C=C/C(=O)c2ccccc2O)cc1 6.07%, CC(C)CN(C(=O)CCCc1nc2ccccc2c(=O)[nH]1)c1c(N)n(Cc2ccccc2)c(=O)[nH]c1=O 8.94%, CCOC(=O)C1=C(C)N=c2s/c(=C/c3ccc(OCC(=O)O)cc3)c(=O)n2C1c1ccc(SC)cc1 (stereo not drawn) 5.43%, CCOC(=O)c1cccc(NC(=O)CSc2nc(N)cc(N)n2)c1 2.77%, COc1ccccc1C(=O)NN(C)C1=NS(=O)(=O)c2ccccc21 7.92%, COc1ccc(OC)c(NC(=S)Nc2ccccc2)c1 5.57%, N#C/C(=C\c1ccc(O)c(O)c1)C(=O)NCCCc1ccccc1 4.22%, CCC(CC)NC(=O)Nc1ccccc1C 7.62%, Cc1ccc(C(=O)N2C(=O)C(c3ccccc3)Oc3ccccc32)cc1 (stereo not drawn) 5.01%, CCOC(=O)Cc1csc(N(C)C)n1 10.1%, Cc1c(C)c2c(OCC(=O)N3CCC(O)CC3)cc3c(c2oc1=O)CCC(C)(C)O3 3.89%, Clc1ccccc1N=Nc1ccccn1 9.89%, CCCn1c(CN2CCN(C(=O)OCC)CC2)nc2cc(NC(=O)CC)ccc21 8.96%, Cc1nnc(-c2ccccc2)c(=O)n1/N=C/c1c(O)ccc2ccccc12 5.78%, COc1ccc(C(=O)Nc2ccccc2-c2ccccc2)cc1Cl 11%, CCOc1ccc(-c2ncncc2-c2ccccc2OC)c(O)c1 5.97%, Cc1ccc(C)c(S(=O)(=O)N2CCCC2CNC(=O)C(=O)NC2CC2)c1 (stereo not drawn) 5.98%, Oc1c(N=NC(=S)Nc2ccccc2F)c2ccccc2n1Cc1ccc(F)cc1 3.17%, Cc1ccc(S(=O)(=O)Nc2ccc3ncccc3c2[N+](=O)[O-])cc1 11.6%, CCN(CC)c1ccc2cc(-c3nc4ccccc4n3C)c(=O)oc2c1 6.19%, COc1ccc(CN(Cc2cccn2C)S(=O)(=O)c2ccccc2)cc1 9.11%, COc1ccc(N=Nc2nc3ccc(Br)cc3n2C)cc1 10.6%, Cn1cccc1Cc1nnc(SCC(=O)Nc2ccc(F)cc2F)n1-c1ccc(F)cc1 7.53%, CCN1C(=O)/C(=C/C=C2\N(CC)c3cc(S(=O)(=O)N(C)C)ccc3N2c2ccccc2)SC1=S 10.6%, Cc1ccc(C(=O)NCC(=O)OCC(=O)N(CC(C)C)c2c(N)n(Cc3ccccc3)c(=O)[nH]c2=O)cc1 8.28%, COc1ccc(N2CCN(S(=O)(=O)Cc3ccccc3)CC2)cc1 10.5%, CCc1ccc(C(=O)NNc2ccccc2F)cc1 7.76%, O=c1[nH]c2ccc(N=Cc3c(O)ccc4cc(Br)ccc34)cc2[nH]1 0.37%, Cc1cc(NC(=O)CCC(=O)N(CCC(C)C)C(C(=O)NC2CCCC2)c2cccnc2)no1 (stereo not drawn) 3.5%, COc1cccc(/C(O)=C/c2nc3ccc(C(=O)NCCc4ccc(Cl)cc4)cc3[nH]c2=O)c1 6.19%

activation, active:
CC(C)(C)NC(=O)NC(=O)Cn1ccsc1=N 135%, O=C1S/C(=C/c2ccc(N3CCOCC3)o2)C(=O)N1Cc1c(F)cccc1Cl 17.9%, CCc1nc(Nc2ccc(O)cc2)c2oc3ccccc3c2n1 56.6%, Nc1nc(SCC(=O)Nc2ccccc2)nc2nc3c(cc12)CCCC3 12.6%, CC(C)(C)NC(=O)[C@@H]1CN(Cc2cccnc2)CCN1C[C@@H](O)C[C@@H](Cc1ccccc1)C(=O)N[C@H]1c2ccccc2C[C@H]1O 158%, CN1CCS/C1=C/C=C1\SC(=S)N(CC(=O)O)C1=O 122%, Nc1c(S(=O)(=O)c2ccccc2)c2nc3ccccc3nc2n1Cc1ccco1 79.2%, CN(C)NC(=O)c1ccc([N+](=O)[O-])s1 31.3%, COc1ccc(/C=C/c2nc3sc4c(c3c(=O)o2)CCC4)cc1 292%, CCN(CC)c1ccc(/C=c2\sc3nc4ccccc4n3c2=O)c(O)c1 41.3%, Cc1ccc(CNC(=O)CC(C)S(=O)(=O)c2ccc3c(c2)NC(=O)CS3)o1 (stereo not drawn) 354%, COc1cc(NC(=O)CSc2ccccc2)c(C(=O)O)cc1OC 23.2%, COCCCN(C(=O)c1cccnc1SC)c1c(N)n(Cc2ccccc2)c(=O)[nH]c1=O 48.1%, CC(COC(=O)c1ccccc1)(COC(=O)c1ccccc1)/[N+]([O-])=C/c1ccccc1 32%, O=C(O)c1ccccc1CSc1nnnn1-c1ccccc1 51.1%, CC(C)(C)OC(=O)N1CCC(Cc2cc(-c3cccnc3)no2)(C(=O)O)CC1 15.8%, Cc1ccccc1Cn1cccc1/C=C1/C(=N)N2C=CSC2=NC1=O 14.6%, CCCOc1ccc(C2C(C(=O)/C=C/c3ccco3)=C(O)C(=O)N2CCN2CCOCC2)cc1OC (stereo not drawn) 14%, CCn1cc([N+](=O)[O-])c(C(=O)Nc2ccn(Cc3ccccc3)n2)n1 19.6%, N#C/C(=C/c1ccc(N2CCCCC2)o1)C(=O)NCCc1c[nH]c2ccccc12 40.9%, COc1ccc(S(=O)(=O)Nc2cc(C)on2)cc1 57.2%, COC(=O)CSc1nc2c(c(=O)n(C)c(=O)n2C)n1CCCc1ccccc1 147%, c1ccc(Cn2c(-c3ccccc3)nc3nc4ccccc4nc32)cc1 32.2%, CS(=O)(=O)Nc1nc2n(n1)C(c1ccccc1)C=C(c1ccc(Br)cc1)N2 (stereo not drawn) 35.8%, CN1CC=C2C(C#N)=C(N)C(C#N)(C#N)C(CCc3ccccc3)C2C1 (stereo not drawn) 46%, Oc1[nH]c2ccccc2c1N=Nc1ccccc1 26.4%
